Assay results published in ChEMBL document CHEMBL4014341, “Discovery of a Human Neuromedin U Receptor 1-Selective Hexapeptide Agonist with Enhanced Serum Stability” (J Med Chem, 2017).
Calls of active or inactive are those of the source. The calls are words filed in the database; no cut-off is given here. Square brackets hold non-standard residues; d marks the D form. Peptide text beside a SMILES is read from it. * marks the point of attachment. Phe(4-NO2) = N[C@@H](Cc1ccc([N+](=O)[O-])cc1)C(=O)O; Phe(4-CF3) = N[C@@H](Cc1ccc(C(F)(F)F)cc1)C(=O)O; Phe(4-Br) = N[C@@H](Cc1ccc(Br)cc1)C(=O)O; Phe(4-CN) = N#Cc1ccc(C[C@H](N)C(=O)O)cc1; Phe(4-Cl) = N[C@@H](Cc1ccc(Cl)cc1)C(=O)O; αMeW = C[C@](N)(Cc1c[nH]c2ccccc12)C(=O)O; Phe(3-F) = N[C@@H](Cc1cccc(F)c1)C(=O)O; Phe(4-F) = N[C@@H](Cc1ccc(F)cc1)C(=O)O; Phe(2-F) = N[C@@H](Cc1ccccc1F)C(=O)O; Acetyl(2-thienyl) = O=C(Cc1cccs1)*

Columns and labels:
[1] = biological target: T1, Neuromedin-U receptor 1 (Homo sapiens) (UniProt Q9HB89); assay: Agonist activity at human NMUR1 expressed in CHO cells assessed as induction of Ca2+ flux at 0.1 to 10 nM after 18 hrs by Fluo-4 AM dye based FLIPR assay relative to NMU; type: functional, cell-based
T1 sequence (whole entry): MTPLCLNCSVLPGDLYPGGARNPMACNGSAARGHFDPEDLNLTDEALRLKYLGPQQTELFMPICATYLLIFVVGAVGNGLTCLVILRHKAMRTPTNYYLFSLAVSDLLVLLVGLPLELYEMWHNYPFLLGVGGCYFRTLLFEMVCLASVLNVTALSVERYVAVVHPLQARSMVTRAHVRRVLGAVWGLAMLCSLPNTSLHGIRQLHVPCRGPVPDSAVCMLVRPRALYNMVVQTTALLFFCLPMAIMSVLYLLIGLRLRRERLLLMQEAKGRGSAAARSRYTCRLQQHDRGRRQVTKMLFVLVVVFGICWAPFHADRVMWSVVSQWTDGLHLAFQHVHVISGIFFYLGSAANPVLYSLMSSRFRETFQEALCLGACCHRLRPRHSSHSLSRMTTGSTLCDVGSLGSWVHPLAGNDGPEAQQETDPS
In short: (§1)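 Human NMUR1 or NMUR2 stably expressed in CHO cells was assayed by Fluo-4 AM (4 μM, 40 min) FLIPR calcium flux, with cells seeded 18 h before. Peptides were tested at single concentrations of 0.1, 10 or 100 nM. Maximal response is expressed as % of hNMU at 1000 nM (=100%).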

[2] = biological target: Neuromedin-U receptor 2 (Homo sapiens) (UniProt Q9GZQ4); assay: Agonist activity at human NMUR2 expressed in CHO cells assessed as induction of Ca2+ flux at 0.1 to 10 nM after 18 hrs by Fluo-4 AM dye based FLIPR assay relative to NMU; type: functional, cell-based; in short: as §1
Chain of Neuromedin-U receptor 2 (Homo sapiens) (Q9GZQ4 whole entry): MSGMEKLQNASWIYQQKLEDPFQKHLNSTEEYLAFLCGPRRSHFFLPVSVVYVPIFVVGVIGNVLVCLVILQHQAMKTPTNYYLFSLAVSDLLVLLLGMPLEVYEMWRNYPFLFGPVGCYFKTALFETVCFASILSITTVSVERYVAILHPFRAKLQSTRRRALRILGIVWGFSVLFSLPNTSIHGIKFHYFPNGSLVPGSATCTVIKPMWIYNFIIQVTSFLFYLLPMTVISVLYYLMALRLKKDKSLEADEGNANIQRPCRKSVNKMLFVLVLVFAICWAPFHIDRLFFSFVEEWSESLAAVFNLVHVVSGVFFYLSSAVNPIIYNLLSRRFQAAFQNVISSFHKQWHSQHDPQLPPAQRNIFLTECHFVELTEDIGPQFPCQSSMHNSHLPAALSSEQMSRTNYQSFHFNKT

[3] = biological target: Neuromedin-U receptor 2 (Homo sapiens) (UniProt Q9GZQ4); assay: Agonist activity at human NMUR2 expressed in CHO cells assessed as induction of Ca2+ flux at 10 nM after 18 hrs by Fluo-4 AM dye based FLIPR assay relative to NMU; type: functional, cell-based; in short: as §1
[4] = biological target: T1, Neuromedin-U receptor 1 (Homo sapiens); assay: Agonist activity at human NMUR1 expressed in CHO cells assessed as induction of Ca2+ flux at 0.1 nM after 18 hrs by Fluo-4 AM dye based FLIPR assay relative to NMU; type: functional, cell-based; in short: as §1
[5] = Clearance in Wistar rat at 1 mg, iv up to 240 mins by LC/MS analysis; type: ADME, organism-based; details: in vivo
[6] = AUC in Wistar rat at 1 mg, iv up to 240 mins by LC/MS analysis; type: ADME, organism-based; parameters: dose 1 mg, time < 4 hr, route intravenous; details: in vivo
[7] = MRT in Wistar rat at 1 mg, iv by LC/MS analysis; type: ADME, organism-based; details: in vivo
[8] = biological target: Neuromedin-U receptor 2 (Homo sapiens) (UniProt Q9GZQ4); assay: Agonist activity at human NMUR2 expressed in CHO cells assessed as induction of Ca2+ flux at 0.1 uM after 18 hrs by Fluo-4 AM dye based FLIPR assay relative to NMU; type: functional, cell-based; in short: as §1
Rattus norvegicus = species on record: Rattus norvegicus; assay: Stability in rat serum at 1 mM at 120 mins by RP-HPLC/MS analysis
Prothrombin = Prothrombin (Homo sapiens, UniProt P00734); assay: Drug metabolism in human serum treated with (S)-2-((S)-1-((S)-2-((S)-2-((S)-3-(1H-indol-3-yl)-2-(2-(thiophen-2-yl)acetamido)propanamido)-3-(1H-indol-3-yl)-2-methylpropanamido)-5-guanidinopentanoyl)pyrrolidine-2-carboxamido)-5-guanidinopentanoic acid assessed as thrombin-mediated metabolite formation at 1 mM after 120 mins by RP-HPLC analysis; type: ADME; details: 2 h, 1000 µM

Activity [1] | Activity [2] | Activity [3] | SMILES | further results
 |  | inactive | N=C(N)NCCC[C@H](NC(=O)[C@@H]1CCCN1C(=O)[C@H](CCCNC(=N)N)NC(=O)[C@H](Cc1ccc(Br)cc1)NC(=O)[C@H](Cc1c[nH]c2ccccc12)NC(=O)Cc1cccs1)C(=O)N[C@@H](CC(N)=O)C(N)=O ({Acetyl(2-thienyl)}-W[Phe(4-Br)]RPRN-NH2) | 
 |  | Active | N=C(N)NCCC[C@H](NC(=O)[C@@H]1CCCN1C(=O)[C@H](CCCNC(=N)N)NC(=O)[C@H](Cc1ccc(Cl)cc1)NC(=O)[C@H](Cc1c[nH]c2ccccc12)NC(=O)Cc1cccs1)C(=O)N[C@@H](CC(N)=O)C(N)=O ({Acetyl(2-thienyl)}-W[Phe(4-Cl)]RPRN-NH2) | 
Active | Active |  | N=C(N)NCCC[C@H](NC(=O)[C@@H]1CCCN1C(=O)[C@H](CCCNC(=N)N)NC(=O)[C@H](Cc1ccc(F)cc1)NC(=O)[C@H](Cc1c[nH]c2ccccc12)NC(=O)Cc1cccs1)C(=O)N[C@@H](CC(N)=O)C(N)=O ({Acetyl(2-thienyl)}-W[Phe(4-F)]RPRN-NH2) | clearance [5]: 3.19 mL/min; AUC at 4 h [6]: 5300 ng·h/mL; MRT [7]: 11.5 min

Second part, the compound before the results:

SMILES | Activity [1] | Activity [2] | Activity [3] | further results
N=C(N)NCCC[C@H](NC(=O)[C@@H]1CCCN1C(=O)[C@H](CCCNC(=N)N)NC(=O)[C@H](Cc1ccccc1F)NC(=O)[C@H](Cc1c[nH]c2ccccc12)NC(=O)Cc1cccs1)C(=O)N[C@@H](CC(N)=O)C(N)=O ({Acetyl(2-thienyl)}-W[Phe(2-F)]RPRN-NH2) | Active | Active |  | 
N=C(N)NCCC[C@H](NC(=O)[C@@H]1CCCN1C(=O)[C@H](CCCNC(=N)N)NC(=O)[C@H](Cc1cccc(F)c1)NC(=O)[C@H](Cc1c[nH]c2ccccc12)NC(=O)Cc1cccs1)C(=O)N[C@@H](CC(N)=O)C(N)=O ({Acetyl(2-thienyl)}-W[Phe(3-F)]RPRN-NH2) | Active | Active |  | 
N=C(N)NCCC[C@H](NC(=O)[C@@H]1CCCN1C(=O)[C@H](CCCNC(=N)N)NC(=O)[C@H](Cc1ccc(C(F)(F)F)cc1)NC(=O)[C@H](Cc1c[nH]c2ccccc12)NC(=O)Cc1cccs1)C(=O)N[C@@H](CC(N)=O)C(N)=O ({Acetyl(2-thienyl)}-W[Phe(4-CF3)]RPRN-NH2) |  |  | inactive | Activity [4]: Active
N#Cc1ccc(C[C@H](NC(=O)[C@H](Cc2c[nH]c3ccccc23)NC(=O)Cc2cccs2)C(=O)N[C@@H](CCCNC(=N)N)C(=O)N2CCC[C@H]2C(=O)N[C@@H](CCCNC(=N)N)C(=O)N[C@@H](CC(N)=O)C(N)=O)cc1 ({Acetyl(2-thienyl)}-W[Phe(4-CN)]RPRN-NH2) |  |  | inactive | 
N=C(N)NCCC[C@H](NC(=O)[C@@H]1CCCN1C(=O)[C@H](CCCNC(=N)N)NC(=O)[C@H](Cc1ccc([N+](=O)[O-])cc1)NC(=O)[C@H](Cc1c[nH]c2ccccc12)NC(=O)Cc1cccs1)C(=O)N[C@@H](CC(N)=O)C(N)=O ({Acetyl(2-thienyl)}-W[Phe(4-NO2)]RPRN-NH2) |  |  | inactive | 
C[C@@](Cc1c[nH]c2ccccc12)(NC(=O)[C@H](Cc1c[nH]c2ccccc12)NC(=O)Cc1cccs1)C(=O)N[C@@H](CCCNC(=N)N)C(=O)N1CCC[C@H]1C(=O)N[C@@H](CCCNC(=N)N)C(=O)O ({Acetyl(2-thienyl)}-W[αMeW]RPR-OH) | Active |  |  | Activity [8]: inactive; remaining at 2 h, 1000 µM (Rattus norvegicus): 101%; Drug metabolism (Prothrombin): Metabolite_Detected
